Assay results collected from several papers.
Compare with care: the assays were run in different laboratories.
TYK2 JH1: Non-receptor tyrosine-protein kinase TYK2, JH1 (TYK2, Homo sapiens, UniProt P29597)
TYK2: Non-receptor tyrosine-protein kinase TYK2 (TYK2, Homo sapiens, UniProt P29597)
TYK2 JH2: Non-receptor tyrosine-protein kinase TYK2, JH2 (TYK2, Homo sapiens, UniProt P29597)

Structure (SMILES) | target | test | conditions | remaining binding [%]
Cc1cnc(Nc2ccc(C(=O)N3CCC(N4CCCC4)CC3)cc2)nc1-c1cc2ccccc2s1 | TYK2 JH1 | binding, competition with immobilised ligand | 1 µM | 6.7
CN(C)c1ncc(F)c(-c2cnn3ncccc23)n1 | TYK2 | binding | 1 µM | 70
O=C(c1ccc(Nc2ncc(Cl)c(-c3cc4ccccc4s3)n2)cc1)N1CCC(N2CCCC2)CC1 | TYK2 JH1 | binding, competition with immobilised ligand | 1 µM | 7.1
COc1cc(-c2cn(C3CCc4c(F)cccc4N(CC(F)(F)F)C3=O)nn2)ccc1-n1cnc(C)c1 (stereo not drawn) | TYK2 JH2 | cell-free assay, competition with immobilised ligand | 1 µM | 100
c1cncc(-c2cccc(Nc3nccc(NC4CCCCC4)n3)c2)c1 | TYK2 JH2 | binding, competition with immobilised ligand | 10 µM | 3.8
COc1cnc(Nc2cccc(S(N)(=O)=O)c2)nc1N1CCN(c2ccccc2)CC1 | TYK2 JH1 | binding, competition with immobilised ligand | 1 µM | 53
COc1ccc2cc(OCC3(C(=O)O)CN(C(=O)c4ccc(F)cc4)C3)ccc2c1 | TYK2 JH2 | cell-free assay, competition with immobilised ligand | 1 µM | 100
O=C(NCCCN1CCOCC1)c1ccc(Nc2ncc(Cl)c(-c3ccc(Cl)s3)n2)cc1 | TYK2 JH2 | binding, competition with immobilised ligand | 1 µM | 5.3
CN(C)c1nccc(-c2cnn3ncccc23)n1 | TYK2 JH1 | cell-free assay, competition with immobilised ligand | 1 µM | 51
COc1cnc(Nc2cccc(S(N)(=O)=O)c2)nc1N1CCN(c2ccccc2)C(=O)C1 | TYK2 JH2 | binding, competition with immobilised ligand | 1 µM | 13
N[C@@H]1CCN(c2nccc(-c3cnn4ncccc34)n2)C1 | TYK2 JH1 | cell-free assay, competition with immobilised ligand | 1 µM | 100
CNC(=O)[C@@H]1CC[C@@H](n2c(-c3ccc4cnccc4c3)nc3ccc(C(=O)NCc4cccc(C(N)=O)c4)cc32)C1 | TYK2 JH2 | binding, competition with immobilised ligand | 1 µM | 100
COc1ncc2cc3ccccc3nc2c1C#N | TYK2 JH2 | cell-free assay, competition with immobilised ligand | 5 µM | 99
CN1CCN(c2ccc(Nc3nccc(-c4ccccc4)n3)cc2C(F)(F)F)CC1 | TYK2 | binding | 10 µM | 0
COc1ccnn2ncc(-c3ccnc(N(C)C)n3)c12 | TYK2 JH1 | cell-free assay, competition with immobilised ligand | 1 µM | 81
Nc1ncc2c(n1)-c1c([nH]c3ccc(C#CC4CC4)cc13)CCCC2 | TYK2 JH1 | binding, competition with immobilised ligand | 1 µM | 86
Cc1cnn2ncc(-c3ccnc(N(C)C)n3)c2c1 | TYK2 JH1 | cell-free assay, competition with immobilised ligand | 1 µM | 64

Structure (SMILES) | target | test | conditions | remaining binding [%]
CN(C)c1ncnc(-c2ccc3nc(Nc4cc(CN5CCN(C(=O)CC(F)(F)F)CC5)ccn4)[nH]c3c2)c1Cl | TYK2 JH2 | cell-free assay, competition with immobilised ligand | 1 µM | 77
O=C(c1ccc(Nc2ncc(Cl)c(-c3ccc(Cl)s3)n2)cc1)N1CCC(N2CCCC2)CC1 | TYK2 JH2 | binding, competition with immobilised ligand | 1 µM | 0.2
COc1ccc2c(c1)O[C@H](c1ccc(OC)c(OC)c1)C[C@@H]2NC(=O)C1(c2ccc3c(c2)OC(F)(F)O3)CC1 | TYK2 JH2 | cell-free assay, competition with immobilised ligand | 1 µM | 100
O=C(NCC1CCOCC1)c1n[nH]cc1NC(=O)c1c(F)cccc1F | TYK2 JH2 | binding, competition with immobilised ligand | 1 µM | 59
C[C@H](NC(=O)c1cnc2n1[C@](C)(Cc1ccc(C#N)cc1)C(=O)N2c1cc(Cl)c(F)c(Cl)c1)C(=O)NC1(c2ccccn2)CC1 | TYK2 JH2 | cell-free assay, competition with immobilised ligand | 1 µM | 100
O=C(NCCCN1CCOCC1)c1ccc(Nc2nccc(-c3cc4ccccc4s3)n2)cc1 | TYK2 JH1 | binding, competition with immobilised ligand | 1 µM | 11
C[C@@H]1CCN(c2nccc(-c3cnn4ncccc34)n2)C1 | TYK2 | binding | 1 µM | 66
O=C(Nc1c[nH]nc1C(=O)NC1CCNCC1)c1cc(F)cc(F)c1 | TYK2 JH1 | binding, competition with immobilised ligand | 1 µM | 100
CC(C)(C)c1ccc(-c2nc(CBr)nn2-c2cccc(O)c2)cc1 | TYK2 | cell-free assay, competition with immobilised ligand | 10 µM | 62
CN(C)c1nccc(-c2cnc3ncccn23)n1 | TYK2 | binding | 1 µM | 82
Cc1nc(C2CCN(C(=O)c3ccc(OC(F)(F)F)cc3N)CC2)c2ncc(N3CCN(C)CC3)cc2n1 | TYK2 JH2 | cell-free assay, competition with immobilised ligand | 1 µM | 88
CCN1CCN(Cc2ccc(C(=O)Nc3ccc(C)c(Oc4ccc5c(c4)CC(=O)N5)c3)cc2C(F)(F)F)CC1 | TYK2 JH1 | binding, competition with immobilised ligand | 1 µM | 100
CCCOc1ccc([C@H]2[C@H](C(=O)O)[C@@H](c3ccc4c(c3)OCO4)CN2CC(=O)Nc2c(CC)cccc2CC)cc1 | TYK2 JH2 | cell-free assay, competition with immobilised ligand | 1 µM | 80
C[C@@H]1CN(c2ccc3ncc(-c4ccc5[nH]nc(C6CC6)c5c4)n3n2)C[C@H](C)O1 | TYK2 | binding, competition with immobilised ligand | 50 nM | 88
O=C(c1ccc(Nc2nccc(-c3cc4ccccc4s3)n2)cc1)N1CCC(N2CCCC2)CC1 | TYK2 JH1 | binding, competition with immobilised ligand | 1 µM | 13
COc1cccc(CNC(=O)c2nc3scc(COCc4ccc(C(=O)O)cc4)c3c(=O)[nH]2)c1 | TYK2 JH2 | cell-free assay, competition with immobilised ligand | 1 µM | 79.8
